GRIN3A LBD mod – modulators (binders) of human NR3A ligand-binding domain. NR3A LBD differential scanning fluorimetry, Tm shift; 0% = protein alone, 100% = glycine-bound protein. Tm shift relative to glycine control, % at 25 µM. 2.5% of 340,000 active. AID 1259313;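 active means melting temperature shift of at least 10% of the positive control shift, at one fixed dose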
XBP1 UPR activ – activators of adaptive arm of unfolded protein response (XBP1); CHO-XBP1 luciferase reporter, IRE1-XBP1 UPR activation, luminescence; percent of tunicamycin response, DMSO as zero; 0.33% of 330,000 active; activation, % at 20 µM; AID 463104;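 active means versus positive control, 20 µM dose yields 30% or more activation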
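Material: CHO-XBP1 cells stably carrying IRE1-XBP1-driven luciferase reporter | Medium: F12 with 10% serum | Compound dosing: 20 µM single concentration, DMSO 1% | Incubation: Overnight seeding at 37 °C, 6 h compound treatment at 37 °C | Detection: Steady-Glo luminescence read | Read-out basis: % activation of reporter signal versus tunicamycin and DMSO controls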
UPR CHOP act – activators of apoptotic arm of unfolded protein response (CHOP). CHO-CHOP luciferase reporter, UPR activation, luminescence; percent of tunicamycin response over DMSO baseline. activation, % at 10 µM. 0.34% of 330,000 active;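 active means at 10 µM dose, activation of 40% or more, normalized to positive control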
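Dosing – one dose, 10 µM in 0.5% DMSO · System – CHO-CHOP cells, stable luciferase reporter of PERK-eIF2a-CHOP signalling · Input – 500 cells/well · Control set – tunicamycin 10 µg/mL final as positive, DMSO-only wells as negative · Timing – 6 h compound treatment, 37 °C · Measure – % activation vs tunicamycin · Technique – luminescence read with Steady-Glo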
MPTP block – inhibitors of mitochondrial permeability transition pore. isolated mouse mitochondria, Ca2+ swelling absorbance, 30 min. inhibition, % at 10 µM. 1.4% of 360,000 active. AID 602449;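 active means inhibition of 50% or more, scaled per plate between neutral and stimulator controls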
aDG glyco act – alpha-DG glycosylation activation; Pro5-aDG cells, alpha-DG glycosylation AlphaScreen (IIH6); 0% Pro5, 100% B10-LARGE cell signal; activation, % at 10 µM; 0.22% of 360,000 active; AID 624168;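 active means activation of at least 8% versus controls, or a plate z-score of at least 8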;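 further: Pro5 are CHO cells carrying HIG-tagged alpha-DG that lacks glycosylation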
CHOP inhibitor – blocks CHOP induction under ER stress. CHO-K1 CHOP-promoter luciferase, tunicamycin-induced, 15-18 h. inhibition, % at 10 µM. 3.8% of 220,000 active. AID 2732;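 active means compounds that reduced the stress-induced luciferase reporter signal by more than about 70% of percent inhibition, limit read from the data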
Large screens that a line does not name were inactive. Rows were chosen to be rich in hits. Some 5.6% of all compounds tested hit in one or more screens of this group.

COc1ccc(C(c2nnnn2C2CCCC2)N2CCN(C3CCCC3)CC2)cc1OC (stereo not given)	GRIN3A LBD mod 11
CC(Oc1ccc(Cl)cc1Cl)C(=O)Nc1ccc(S(=O)(=O)Nc2cnc3ccccc3n2)cc1 (stereo not given)	GRIN3A LBD mod 17.5 (no result: MPTP block, aDG glyco act)
Cc1ccc(C(=O)CCC(=O)NCc2ccccc2)cc1	GRIN3A LBD mod 51 (no result: CHOP inhibitor)
O=C(CNc1cccc2ccccc12)N/N=C/c1ccc([N+](=O)[O-])o1	aDG glyco act 8.2
COc1ccccc1C(=O)Nc1nc(-c2ccc(S(=O)(=O)N3CCOCC3)cc2)cs1	CHOP inhibitor 92
CC(C)CN=Cc1c(O)c([N+](=O)[O-])cc2oc3c(c12)CCCC3	CHOP inhibitor 84.1
Cc1ccc(NC(=O)C(OC(=O)c2ccc(F)cc2)c2ccccc2)cc1Cl (stereo not given)	CHOP inhibitor 73.2 (no result: XBP1 UPR activ, UPR CHOP act)
Nc1nc2ccc(N3CCOCC3)cc2s1	GRIN3A LBD mod 12
O=S(=O)(NCc1ccccc1)NCc1ccc(Cl)cc1Cl	none (no result: CHOP inhibitor)
O=[N+]([O-])c1cc(F)cc(F)c1Nc1cc(F)cc(F)c1	none (no result: XBP1 UPR activ, UPR CHOP act, CHOP inhibitor)
COc1ccc(-c2cnc(C(O)c3ccc(CN4CCCCC4)cc3)[nH]2)cc1 (stereo not given)	none (no result: GRIN3A LBD mod, XBP1 UPR activ, UPR CHOP act, CHOP inhibitor)
C=CCc1cc(C=O)cc(OCC)c1OCc1ccc(Cl)cc1	CHOP inhibitor 70.6
Cc1cccc(C)c1NC(=O)CNC(=O)c1ccncc1	none (no result: CHOP inhibitor)
O=C(Nc1ccccn1)c1ccc(-c2ccccc2)cc1	GRIN3A LBD mod 36 (no result: CHOP inhibitor)
Cc1ccc(SCC2(O)CCN(S(=O)(=O)c3ccc(Cl)cc3)CC2)cc1	CHOP inhibitor 81
Cc1ccc(Cn2c(CCNc3nc(-c4ccc(Cl)c([N+](=O)[O-])c4)cs3)nc3cc(C(=O)NCCCO)ccc32)cc1	none (no result: CHOP inhibitor)
NC(=S)N/N=C/c1ccc(C(F)(F)F)cc1	GRIN3A LBD mod 19
CC(=O)Nc1cc(C(=O)OCC(=O)c2ccccc2)ccc1C	none
O=[N+]([O-])c1ccccc1/C=C/C=N/Nc1nc(N2CCCCC2)nc(N2CCCCC2)n1	none
CCN(CC)CCC(c1cc(OC)c(OC)c(OC)c1)c1c(OC)cc(OC)c2ccc(=O)oc12 (stereo not given)	GRIN3A LBD mod 13
Cc1ccn2cc(-c3cnoc3C)nc2c1	none
CC(=O)Nc1ccc(S(=O)(=O)N2CCN(S(=O)(=O)N3CCOCC3)CC2)cc1	none (no result: CHOP inhibitor)
CC(C)c1cc(C(=O)NCc2ccc(F)cc2)c(N)s1	none (no result: GRIN3A LBD mod, XBP1 UPR activ, UPR CHOP act, CHOP inhibitor)
COc1ccc(CNC(=O)c2csc(Cc3ccc(Cl)cc3)n2)cc1	CHOP inhibitor 72
COc1ccc(C(=O)NNC2=Nc3cccc4cccc2c34)cc1	none
CCCn1c(N)c(C(=O)CN(C)CC(=O)Nc2cc(C)ccc2C)c(=O)[nH]c1=O	none (no result: CHOP inhibitor)
O=C(Nc1ccc2nc(-c3ccco3)[nH]c2c1)c1cccs1	GRIN3A LBD mod 12.8
CN1CCN(Cn2cc(/C=C/C(=O)c3ccccc3)c3ccccc32)CC1	GRIN3A LBD mod 26
O=c1[nH]c(SCc2ccccc2Cl)nc2c1cnn2-c1ccccc1	CHOP inhibitor 96
Cc1ccccc1C(=O)NC1CCN(CC(=O)NC2CCCCC2)CC1	none (no result: CHOP inhibitor)
CCSc1nc(O)cc(=O)[nH]1	none
CCC(=O)Nc1ccc(NC(=O)CSc2nnnn2-c2ccc3c(c2)OCCO3)cc1	none
CCOc1ccc2nc(SCC(=O)NCc3ccc(S(N)(=O)=O)cc3)[nH]c2c1	none (no result: CHOP inhibitor)
CCOc1ccc(-c2c(C(=O)N/N=C/c3c[nH]c4ccccc34)nnn2-c2nonc2N)cc1	GRIN3A LBD mod 32 (no result: CHOP inhibitor)
CCc1cccc(C)c1NC(=O)c1cc(=O)[nH]c2ccc(S(=O)(=O)N3CCOCC3)cc12	none (no result: CHOP inhibitor)
O=C(Nc1ccc(C(=O)N2CCOCC2)cc1)c1cc(-c2cccnc2)nc2ccc(Br)cc12	none
O/N=C/c1cc(Br)cc(Br)c1OCc1ccccc1	CHOP inhibitor 92
CCCNc1nc2ccccc2n2c(C)nnc12	none (no result: CHOP inhibitor)
COc1cccc2sc(NN)nc12	none
CCOC(=O)C1(C(=O)OCC)C(C)CC(=O)N1c1ccccc1OC (stereo not given)	none (no result: GRIN3A LBD mod, XBP1 UPR activ, UPR CHOP act, CHOP inhibitor)
CCCC(=O)O[C@H]1C[C@@H](C)N(C(=O)c2ccccc2)c2ccc(C)cc21	CHOP inhibitor 74
CNS(=O)(=O)c1ccc(NC(=O)C2c3ccccc3Oc3ccccc32)cc1	none
Cc1ccc(-c2nc3ccccc3o2)cc1NC(=O)Cc1cccs1	CHOP inhibitor 80
CC(C)c1ccc(NC(=O)CN2C(=O)NC(Cc3c[nH]c4ccccc34)C2=O)cc1 (stereo not given)	GRIN3A LBD mod 13 (no result: CHOP inhibitor)
Clc1ccc(-c2nc3ccc(Br)cn3c2Cc2cccc(Cl)c2)cc1	none (no result: GRIN3A LBD mod, XBP1 UPR activ, UPR CHOP act, CHOP inhibitor)
COc1ccc(/C=N/NC(=O)c2ccncc2)cc1CN1CCOCC1	GRIN3A LBD mod 12
S=C(c1ccc(-c2cc(Cl)ccc2Cl)o1)N1CCCCC1	none
O=C1CNC(=O)c2c(nc3n2CCC3)N1	GRIN3A LBD mod 11
CSc1ccc(CN2CCC(C)(Oc3ccccc3F)C2)cc1 (stereo not given)	none (no result: GRIN3A LBD mod, XBP1 UPR activ, UPR CHOP act, CHOP inhibitor)
COc1ccccc1CNS(=O)(=O)c1c(C)nc2sccn2c1=O	none (no result: CHOP inhibitor)
CC(Sc1nnc(COc2ccc(Cl)cc2)o1)C(=O)Nc1ccc(N2CCOCC2)cc1 (stereo not given)	none (no result: CHOP inhibitor)
C[C@@H]1CN([C@H](C)CO)C(=O)c2cc(Br)cnc2O[C@@H]1CN(C)C(=O)CC1CC1	none (no result: GRIN3A LBD mod, XBP1 UPR activ, UPR CHOP act, CHOP inhibitor)
COc1cc(/C=C/C(=O)Nc2ccc(C(C)=O)cc2)cc(OC)c1OC	none
COc1ccc(/C=N/NC(=O)COc2ccc(Cl)cc2Cl)cc1Cn1nc(C)cc1C	CHOP inhibitor 93
Cc1ccc(NC(=O)Nc2ccc3c(c2)N(C)C(=O)CS3)cc1C	CHOP inhibitor 73
COc1cccc(CNC(=O)[C@@H]2CCCN2C(=O)[C@@H]2CCCN2C(=O)c2cccc(OC)c2)c1	none (no result: GRIN3A LBD mod, XBP1 UPR activ, UPR CHOP act, CHOP inhibitor)
O=C(c1cn(-c2ccccc2)nc1-c1ccc(F)cc1)N1CCCCC1	none
CCN1C(=O)C(CC(=O)Nc2ccc(F)cc2)N(Cc2ccc3c(c2)OCO3)C1=S (stereo not given)	GRIN3A LBD mod 28
CC1CC(C)CN(CCCNC(=O)Cn2cccc2C(=O)c2ccccc2)C1 (stereo not given)	none (no result: CHOP inhibitor)

From PubChem BioAssay
